Results: ChEMBL document CHEMBL2346503, “Synthesis and evaluation of novel (18)F-labeled spirocyclic piperidine derivatives as σ1 receptor ligands for positron emission tomography imaging” (J Med Chem, 2013)

Columns and labels:
[1] = Chemical stability of the compound at room temperature up to 4 hrs; format: physicochemical
Outline: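 Radiotracer (3.7 MBq in 100 μL water) was added to 1 mL of 80% ethanol or 0.9% NaCl and held at room temperature for 4 h. Radiochemical purity was checked by HPLC at 1, 2 and 4 h.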

[2] = Metabolic stability in ICR mouse liver at 18.5 MBq, iv after 30 mins by HPLC analysis; format: ADME, organism-based; conditions: read-out: Stability
Outline: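 Male ICR mice given radiotracer iv (18.5 MBq, 0.2 mL), killed at 30 min. Brain and liver were homogenized in ice-cold PBS (0.01 M, pH 7.4) and extracted with ice-cold MeCN. Supernatants were filtered, concentrated and analysed by radio-HPLC on a C18 column, acetonitrile/water with 0.1% TFA (45:55), 1 mL/min.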

[3] = tested on: Cerebellum; experiment: Biodistribution in Sprague-Dawley rat cerebellum at 23 MBq, iv after 60 mins by microPET imaging/CT study in presence of haloperidol; format: ADME, organism-based; conditions: in vivo, 1 h
Outline: (§1)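 Sprague-Dawley rats under isoflurane (1.5–2.5%) in oxygen received 23 MBq radiotracer (0.2 mL saline) via tail vein. Blocking animals were pre-injected with haloperidol (0.2 mL, 1 mg/kg) 5 min before the tracer. MicroPET emission was acquired for 30 min starting 60 min post-injection, followed by a 5 min CT scan; images were summed over 60–90 min.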

[4] = tested on: Rattus norvegicus; experiment: Biodistribution in Sprague-Dawley rat pontine reticular nucleus at 23 MBq, iv after 60 mins by microPET imaging/CT study; format: ADME, organism-based; conditions: in vivo, 1 h; outline: as §1
[5] = tested on: Hypothalamus; experiment: Biodistribution in Sprague-Dawley rat hypothalamus at 23 MBq, iv after 60 mins by microPET imaging/CT study; format: ADME, organism-based; conditions: in vivo, 1 h; outline: as §1
[6] = tested on: Midbrain; experiment: Biodistribution in Sprague-Dawley rat midbrain at 23 MBq, iv after 60 mins by microPET imaging/CT study; format: ADME, organism-based; conditions: in vivo, 1 h; outline: as §1
[7] = Drug uptake in Sprague-Dawley rat lateral ventricle at 12.2 MBq, iv after 60 mins by autoradiography; format: ADME, organism-based; conditions: in vivo, 1 h
Outline: (§2)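 [¹⁸F]-labelled tracer (0.2 mL, 12.2 MBq) given intravenously to conscious Sprague-Dawley rats (n = 3). Each rat was killed by cervical dislocation 60 min after injection. The brain was removed and frozen in liquid nitrogen, and 20 μm coronal sections were cut on a cryostat for ex vivo autoradiography of regional radioactivity.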

[8] = Drug uptake in Sprague-Dawley rat white matter at 12.2 MBq, iv after 60 mins by autoradiography; format: ADME, organism-based; conditions: in vivo, 1 h; outline: as §2
[9] = tested on: Brain; experiment: Biodistribution in ICR mouse brain assessed as reduction in radiotracer uptake at 370 kBq, iv after 60 minutes by gamma-counting analysis in presence of (S)-(-)raclopride; format: ADME, organism-based; conditions: in vivo, 1 h
Outline: (§3)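 Male ICR mice got saline or a blocker (haloperidol, (S)-(−)-raclopride, fluvoxamine or tamoxifen; 0.1 mL, 2.2 μmol/kg) via tail vein 5 min before 370 kBq tracer iv. Brain was γ-counted at 60 min and compared with saline controls by two-tailed Student's t test, p ≤ 0.05.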

[10] = tested on: Brain; experiment: Biodistribution in ICR mouse brain assessed as reduction in radiotracer uptake at 370 kBq, iv after 60 minutes by gamma-counting analysis in presence of tamoxifen; format: ADME, organism-based; conditions: in vivo, 1 h; outline: as §3

Stability [1]: Stable
remaining at 0.5 h [2]: 40.3%
Drug uptake [3]: Active
Drug uptake [4]: Active
Drug uptake [5]: Active
Drug uptake [6]: Active
Drug uptake [7]: Active
Drug uptake [8]: Active
Drug uptake [9]: Active
Drug uptake [10]: Active
Compound: [18F]CCOc1ccc(CN2CCC3(CC2)OCc2ccccc23)cc1
